This passage reports Reduction results from ChEMBL document CHEMBL1123452, “Synthesis and hypolipidemic activities of 5-thienyl-4-oxazoleacetic acid derivatives” (1986).

The species entered for assay [1] is Rattus norvegicus. Kind of assay: Percent decrease in serum cholesterol (Cho) after 7 days at 0.05 percent in the diet of SD male rats in comparison to control animals. The class given is functional. In short, it runs like this: (§1)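 Normal SD male rats, five per group. Compound mixed into CE-2 powder diet at 50 mg/100 g (mg %), fed ad libitum for 7 days; controls received plain CE-2 powder. Total serum cholesterol measured by the Zak method and triglyceride by the Van Handel method after the feeding period. Activity expressed as percent depression versus the control-group mean. Single experiments.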

For assay [2], the species on record is Rattus norvegicus. As to the kind of experiment: Percent decrease in triglyceride (TG) after 7 days at 0.05 percent in the diet of SD male rats in comparison to control animals. The class given is functional. In short, it runs like this:
as §1

Take `CCOC(=O)CCc1nc(-c2ccc(Cl)cc2)oc1-c1ccsc1`: the Reduction is 0% in the assay listed under Rattus norvegicus [1] and 34% in the assay listed under Rattus norvegicus [2].
Take `O=C(O)Cc1nc(-c2ccsc2)oc1-c1ccc(F)cc1`: the Reduction turned out to be 13% in the assay filed under Rattus norvegicus [1] and 31% in the assay filed under Rattus norvegicus [2].
Turning to `CCNC(=O)Cc1nc(-c2ccc(F)cc2)oc1-c1ccsc1`, the Reduction was -5% in the assay filed under Rattus norvegicus [1] and 23% in the assay listed under Rattus norvegicus [2].
`CCOC(=O)Cc1nc(-c2ccccc2)oc1-c1ccccc1`: the Reduction was 13% in the assay listed under Rattus norvegicus [1] and 6% in the assay filed under Rattus norvegicus [2].
`NC(=O)Cc1nc(-c2ccccc2)oc1-c1ccsc1`: the Reduction was 20% in the assay filed under Rattus norvegicus [1] and 3% in the assay filed under Rattus norvegicus [2].
As to `COC(=O)Cc1nc(-c2ccc(Cl)cc2)oc1-c1ccsc1`, the Reduction was 14% in the assay listed under Rattus norvegicus [1] and 29% in the assay filed under Rattus norvegicus [2].
The like results for `O=C(OCCc1nc(-c2ccc(F)cc2)oc1-c1ccsc1)c1cccnc1` were, in that order, -2% and 3%.
